We go through 1 compound from ChEMBL document CHEMBL5357047, “The development of thymol-isatin hybrids as broad-spectrum antibacterial agents with potent anti-MRSA activity” (RSC Med Chem, 2024).

The test system of data set [1] is Staphylococcus aureus. As to the kind of experiment: Antibacterial activity against clinically isolated Methicillin-resistant Staphylococcus aureus assessed as inhibition of bacterial growth at 50 uM measured after 48 hrs by agar well diffusion method. It is filed as functional. The note with it: read-out: IZ. On the technique in general: A growth-free zone around the sample is the usual read-out of agar diffusion tests.

In data set [2] the test system is Staphylococcus aureus. Briefly: Disruption of biofilms against 48 hrs preformed Methicillin-resistant Staphylococcus aureus assessed as eradication of biofilms measured after 24 hrs by crystal violet staining method. The data set is classed as functional. The procedure, abridged: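 MRSA (1 × 10^5 CFU mL−1, diluted 1:100) grown 48 h at 37 °C in tryptone soy broth with 3% glucose. […] Saline wash, 95% ethanol fixation 30 min, 0.1% crystal violet 30 min at 25 °C, elution with 95% ethanol, OD 545 nm. MBEC determined. Triplicate.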

Data set [3] has as its system Staphylococcus aureus. As to the kind of experiment: Bactericidal activity against Staphylococcus aureus MTCC 740 assessed as inhibition of bacterial growth measured after 48 hrs by agar plate method. The data set is classed as functional. The essentials:
(§1)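 MBC: aliquots from microdilution wells without colour change subcultured on drug-free Mueller Hinton agar, 48 h at 37 °C aerobically. MBC is the lowest concentration with no visible growth. Triplicate.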

The subject of data set [4] is Staphylococcus aureus. As to the kind of experiment: Anti-biofilm activity against Methicillin-resistant Staphylococcus aureus assessed as mean thickness of biofilm at 1/2XMIC measured after 48 hrs by crystal violet staining based phase contrast microscopy (reference value: 15.03+/-1.63 um). The data set is classed as functional.
The next data set deals with Escherichia coli. As to the kind of experiment: Antibacterial activity against clinically isolated Escherichia coli RBRJ005 assessed as inhibition of bacterial growth at 50 uM measured after 48 hrs by agar well diffusion method. It is filed as functional. The note with it: read-out: IZ.
For another data set, the system named is Klebsiella pneumoniae. Briefly: Antibacterial activity against Klebsiella pneumoniae MTCC 109 assessed as inhibition of bacterial growth at 50 uM measured after 48 hrs by agar well diffusion method. The data set is classed as functional. The note with it: read-out: IZ.
Data set [5] has as its system Staphylococcus aureus. Briefly: Anti-biofilm activity against Methicillin-resistant Staphylococcus aureus assessed as mean thickness of biofilm at 1XMIC measured after 48 hrs by crystal violet staining based phase contrast microscopy (reference value: 15.03+/-1.63 um). It is filed as functional.
For data set [6], the system named is Staphylococcus aureus. As to the kind of experiment: Antibacterial activity against Methicillin-resistant Staphylococcus aureus ATCC 33591 assessed as inhibition of bacterial growth measured after 48 hrs by broth microdilution method. The data set is classed as functional.
The test system of data set [7] is Staphylococcus aureus. Briefly: Anti-biofilm activity against Methicillin-resistant Staphylococcus aureus assessed as reduction in biofilm formation at 1XMIC measured after 48 hrs by crystal violet staining based analysis. It is filed as functional. The procedure, abridged: (§2)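 Non-adherent cells washed off with water, stained with 0.5% crystal violet 30 min at 25 °C, dye eluted with 95% ethanol, OD 545 nm. Reported as % reduction versus untreated control. Triplicate.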

Data set [8] concerns Staphylococcus epidermidis. As to the kind of experiment: Antibacterial activity against Staphylococcus epidermidis MTCC 435 assessed as inhibition of bacterial growth measured after 48 hrs by broth microdilution method. It is filed as functional.
In data set [9] the test system is Staphylococcus aureus. Briefly: Antibacterial activity against Methicillin-resistant Staphylococcus aureus ATCC 33591 assessed as inhibition of bacterial growth at 50 uM measured after 48 hrs by agar well diffusion method. The data set is classed as functional. The note with it: read-out: IZ. The procedure, abridged:
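Agar well diffusion on Mueller Hinton agar seeded with bacteria at 0.5 McFarland. […] Incubated 48 h at 37 °C aerobically; zone of inhibition diameter (mm) measured. Triplicate.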

Data set [10] has as its system Staphylococcus aureus. Briefly: Anti-biofilm activity against Methicillin-resistant Staphylococcus aureus assessed as reduction in integrated density of biofilms at 1/2 to 2XMIC measured after 48 hrs by Syto-9 staining based fluorescence microscopy. The data set is classed as functional, organism-based. The essentials: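 After PBS washes, stained with SYTO-9 ([…]) 15 min at 25 °C and imaged by fluorescence microscopy (excitation 480 nm). Integrated density quantified from images. Triplicate, mean ± SD.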

Data set [11] can be described thus: Selectivity index, ratio of IC50 for cytotoxicity against mouse L929 cells to MIC for antibacterial activity against clinically isolated Methicillin-resistant Staphylococcus aureus. The data set is classed as toxicity, cell-based. The settings on record: read-out: Selectivity Index.
Data set [12] has as its system Staphylococcus aureus. Briefly: Antibacterial activity against clinically isolated Methicillin-resistant Staphylococcus aureus assessed as inhibition of bacterial growth measured after 48 hrs by broth microdilution method. It is filed as functional. For orientation: Broth dilution looks for growth in wells or tubes with falling amounts of substance.
Data set [13] concerns Staphylococcus aureus. Briefly: Antibacterial activity against Staphylococcus aureus MTCC 740 assessed as inhibition of bacterial growth at 50 uM measured after 48 hrs by agar well diffusion method. It is filed as functional. The settings on record: read-out: IZ.
In a further data set the test system is Galleria mellonella. As to the kind of experiment: Modulation of immune response in MRSA-infected Galleria mellonella systemic infection model assessed as reduction in haemocytes in larva's circulating lymph at 10 mg/kg measured after 24 to 48 hrs by fluorescent microscopic analysis. The settings on record: time 24-48 hrs. It is filed as functional, organism-based. The essentials:
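Galleria mellonella larvae (0.2–0.4 g, ten per group) injected in the last proleg with MRSA, 5 × 10^8 cells per larva, then given 10 mg kg−1 compound; kept at 37 °C. Hemolymph collected on ice at 24 and 48 h post inoculation, diluted in PBS, counted with an automated cell counter and viewed with trypan blue (0.1%) under a fluorescent microscope.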

In data set [14] the test system is Staphylococcus aureus. As to the kind of experiment: Antibacterial activity against Methicillin-resistant Staphylococcus aureus infected in Galleria mellonella assessed as larva's survial rate at 2.5 mg/kg measured after 24 to 48 hrs. The note with it: time 24-48 hrs. It is filed as functional. The procedure, abridged:
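Galleria mellonella larvae (0.2–0.4 g, 10 per group) injected in the last proleg with MRSA at 5 × 10^8 ± 0.2 cells per larva, then given 2.5, 5 or 10 mg kg−1. Controls: untreated, PBS, and PBS + 2% DMSO vehicle. Held at 37 °C and checked every 12 h; larvae that were black and unresponsive counted dead. Bacterial burden by CFU at 0, 24 and 48 h.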

Data set [15] deals with Staphylococcus aureus. As to the kind of experiment: Bactericidal activity against Methicillin-resistant Staphylococcus aureus ATCC 33591 assessed as inhibition of bacterial growth measured after 48 hrs by agar plate method. It is filed as functional. The procedure, abridged: as §1
The nature of data set [16]: Cytotoxicity against mouse L929 cells assessed as reduction in cell viability measured after 72 hrs by MTT assay. It is filed as toxicity, cell-based. The essentials:
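L929 cells (ATCC) grown in DMEM with 10% FBS and penicillin/streptomycin at 37 °C, 5% CO2; seeded at 5 × 10^3 cells per well and exposed to serial dilutions for 72 h, paclitaxel as positive control. MTT (5 mg mL−1), formazan dissolved in DMSO, absorbance at 490 nm; viability relative to control after blank subtraction; IC50 in μM.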

The test system of data set [17] is Staphylococcus aureus. As to the kind of experiment: Bacteriostatic activity against Methicillin-resistant Staphylococcus aureus assessed as reduction in colony formation units at 1/2XMIC measured after 48 hrs by time-kill assay. It is filed as functional, organism-based. The procedure, abridged:
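Samples taken at 1, 2, 4, 8, 12, 24 and 48 h, diluted in 0.9% saline and plated on Mueller Hinton agar (48 h, 37 °C). CFU counted and log10 CFU mL−1 plotted against time. Triplicate.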

The subject of data set [18] is Staphylococcus aureus. As to the kind of experiment: Anti-biofilm activity against Methicillin-resistant Staphylococcus aureus assessed as reduction in biofilm formation at 2XMIC measured after 48 hrs by crystal violet staining based analysis. It is filed as functional. The procedure, abridged: as §2

≈ marks a conversion by molar mass, not a printed value. Calls of active or inactive are those of the source. The calls are words filed in the database; no cut-off is given here.

In the case of `Cc1ccc(C(C)C)c(OCc2cn(CCCN3C(=O)C(=O)c4ccccc43)nn2)c1`, the zone of inhibition at 50 µM with Staphylococcus aureus [1] turned out to be 28.8 mm; in the data set on Escherichia coli, 19.3 mm; in the data set on Klebsiella pneumoniae it was 21.4 mm; in the data set with Staphylococcus aureus [9] it was 27.5 mm; with Staphylococcus aureus [13], 28.6 mm. Further, the MBEC in the data set with Staphylococcus aureus [2] came to 7.8 µM. The MBC (commonly the lowest tested concentration that kills the bacteria rather than only halting them) with Staphylococcus aureus [3] amounted to 3.9 µM (≈ 1.63 µg/mL); with Staphylococcus aureus [15], 7.8 µM (≈ 3.26 µg/mL). Besides, the Activity with Staphylococcus aureus [4] is on record as 2.97 um; with Staphylococcus aureus [5] it was 1.11 um; in the data set on Staphylococcus aureus [14], 80%. The MIC (commonly the least concentration at which growth counts as inhibited) was found to be 3.9 µM (≈ 1.63 µg/mL) in the data set on Staphylococcus aureus [6], 3.9 µM (≈ 1.63 µg/mL) in data set [8] and 1.9 µM (≈ 0.795 µg/mL) with Staphylococcus aureus [12]. Moreover, the “inhibition (INH)” value was 89.63% in the data set with Staphylococcus aureus [7] and 96.21% with Staphylococcus aureus [18]. In addition, the result with Staphylococcus aureus [10], with Galleria mellonella and in the data set with Staphylococcus aureus [17] was Active. Further, in data set [11], the selectivity ratio was 65. Further, the IC50 (usually the concentration that inhibits the measured activity by half) at 72 h in [16] came out at 125 µM.
